A short description of experiment [1]: Effective concentration required to reduce Varicella Zoster virus OKA plaque formation by using DMSO as solvent. The experiment is classed as functional, Human alphaherpesvirus 3.
Experiment [2] can be described thus: Minimal cytotoxic concentration required to alter microscopically detectable cell morphology. Type of experiment: functional. A digest of the protocol: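 Cell morphology scored by microscopy; compounds dissolved in neat DMSO, then diluted in biological media to stock solutions of ca. 50–200 μM with 1% DMSO; MCC recorded as the minimal concentration that alters microscopically detectable morphology.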

Experiment [3] is described as follows: Effective concentration required to reduce thymidine kinase-Varicella Zoster virus YS/R plaque formation by using DMSO as solvent. The experiment is classed as functional, Human alphaherpesvirus 3.
Experiment [4] has as its system HEL (human embryonic lung fibroblasts). The experiment in a line: Cytotoxic concentration required to inhibit Hel cell growth by using DMSO as solvent.

By EC50 is commonly meant the concentration needed to bring the measured effect to its halfway point. Read a high EC50 as lower potency in that assay. Broadly, the CC50 is the concentration giving 50% cytotoxicity. High values mean lower toxicity to the cells, low ones greater toxicity to the cells.

A value given as a limit tells only on which side of the number the result lay.

For the molecule `Nc1nc2c(ncn2COCCO)c(=O)[nH]1` [ACYCLOVIR], the figures for the concentration giving a half-maximal response (EC50) in experiment [1] and in experiment [3] were 1.5 µM and 53 µM, respectively. In experiment [2], the MCC was above 200 µM. This molecule gave a cytotoxic concentration (CC50) in experiment [4] above 400 µM.

Values taken from ChEMBL document CHEMBL1142787, “Bicyclic nucleoside inhibitors of Varicella-Zoster virus: the effect of branching in the p-alkylphenyl side chain” (Bioorg Med Chem Lett, 2005).
